In paper PMC11908206 (bioRxiv, 2025):
pEC50: −log10 of the molar value.

Experiments:
[1] = system: Apc^Q1405X small intestinal organoids; experiment: RNA-seq and GSEA of ApcQ1405X small intestinal organoids; format: cell-based, mouse; settings: 250nM G007-LK or 500nM TDI-012804, 3 days; for transcriptional response (RNA-seq), Tnks1 KO: ApcQ1405X/Tnks1 KO organoids; for transcriptional response (RNA-seq), Tnks1 WT: ApcQ1405X/Tnks1 WT organoids
Outline: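 Organoids plated at one six-well per condition in EN medium (basal Advanced DMEM/F12 with EGF 40 ng/ml and LDN 50 nM). Medium contained DMSO or test compound at 250 nM or 500 nM, then harvested for RNA isolation and sequencing.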

[2] = system: ApcQ1405X small intestinal organoids; experiment: Organoid viability; format: cell-based, mouse; settings: all Tnks1 genotypes, 6 days
OVCAR4 cells = experiment: Colony forming assay, OVCAR4; format: cell-based, human
[3] = system: ApcQ1405X small intestinal organoids; experiment: Organoid viability; format: cell-based, mouse; settings: 250nM
Outline: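 Mouse ApcQ1405X small-intestinal organoids plated at high density in Matrigel, two wells per condition, in EN medium (EGF 40 ng/ml, LDN 50 nM) containing DMSO or 250 nM compound. Medium changed every 2 days. Every 4 days, alamarBlue added to one well and fluorescence read; the other well passaged 1:2 into the same condition. Run for 20 days; n = 3, mean with SEM.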

PARP3 = molecular target: T1, PARP3 (Homo sapiens, UniProt Q9Y6F1); experiment: PARP3 inhibition; format: biochemical; settings: Fig. S9
T1 sequence (Q9Y6F1 1-533): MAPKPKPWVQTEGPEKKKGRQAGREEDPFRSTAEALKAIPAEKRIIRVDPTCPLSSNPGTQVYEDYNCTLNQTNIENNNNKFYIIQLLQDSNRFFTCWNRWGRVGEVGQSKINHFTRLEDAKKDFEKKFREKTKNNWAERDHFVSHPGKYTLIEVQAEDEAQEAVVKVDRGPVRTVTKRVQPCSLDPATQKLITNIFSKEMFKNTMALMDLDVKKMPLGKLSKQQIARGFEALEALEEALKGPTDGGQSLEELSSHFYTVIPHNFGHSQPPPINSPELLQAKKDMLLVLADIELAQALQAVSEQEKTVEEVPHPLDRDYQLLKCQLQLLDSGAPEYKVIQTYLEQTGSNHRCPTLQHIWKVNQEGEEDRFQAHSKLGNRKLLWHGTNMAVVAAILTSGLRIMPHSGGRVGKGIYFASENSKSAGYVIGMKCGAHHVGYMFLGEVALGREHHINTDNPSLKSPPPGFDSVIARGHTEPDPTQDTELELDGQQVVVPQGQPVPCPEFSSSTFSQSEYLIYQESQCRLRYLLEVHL

[4] = system: ApcQ1405X/KrasG12D/p53Q97X small intestinal organoids; experiment: Organoid viability; format: cell-based, mouse; settings: six days
AXIN1 in DLD1 cells = experiment: Western blot of endogenous AXIN1 in TNKS1 isogenic DLD1 cells; format: cell-based; settings: 500nM or 250nM, 24h
Outline: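 DLD1 TNKS1-edited clones made by Cas9 and TNKS1 sgRNA transduction with drug selection, then single-cell cloning by limiting dilution. For blotting, 700,000 cells/well were allowed to adhere 24h and treated with compound for 24h. Lysis in RIPA buffer on ice for 20 min; 20 µg protein per sample blotted for AXIN1; band intensity quantified.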

[5] = system: AXIN1 in TNKS1^KO DLD1 cells; format: cell-based; settings: 24h
H23 cells = experiment: Colony forming assay, H23; format: cell-based, human
PARP1 = PARP1 (Homo sapiens, UniProt P09874); experiment: PARP1 inhibition; format: biochemical; settings: Fig. S9
AXIN1 in SW403 cells = experiment: Western blot of AXIN1 in SW403 cells; format: cell-based, human; settings: SW403 (8p heterozygous), 250nM, 24h
Outline: (§1)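 Cells grown in RPMI-1640 with 10% FBS; 700,000 per well seeded and allowed to adhere 24h. Exposed to 250 nM compound for 24h, then lysed in RIPA buffer on ice for 20 min and cleared at 15,000 rpm for 10 min. 20 µg protein per lane probed for AXIN1; band intensity quantified.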

PARP2 = PARP2 (Homo sapiens, UniProt Q9UGN5); experiment: PARP2 inhibition; format: biochemical; settings: Fig. S9
[6] = system: TNKS2^WT, TNKS2^L1136Y and TNKS1 SAM-PARP domains; experiment: In vitro PARylation assay with purified SAM-PARP domains; format: biochemical
AXIN1 in H23 cells = experiment: Western blot of AXIN1 in H23 cells; format: cell-based, human; settings: 8p diploid H23, 250nM, 24h
Outline: as §1

[7] = system: TOPFlash reporter in DLD1 cells; experiment: TOPFlash WNT transcriptional reporter in TNKS1 isogenic DLD1 cells; format: cell-based; settings: Homo sapiens, DLD-1, read-out: TOP-Flash reporter EC50
[8] = system: ApcQ1405X/KrasG13D/p53Q97X small intestinal organoids; experiment: Organoid viability; format: cell-based, mouse; settings: six days

PARP1, sequence (P09874 whole entry, species assumed): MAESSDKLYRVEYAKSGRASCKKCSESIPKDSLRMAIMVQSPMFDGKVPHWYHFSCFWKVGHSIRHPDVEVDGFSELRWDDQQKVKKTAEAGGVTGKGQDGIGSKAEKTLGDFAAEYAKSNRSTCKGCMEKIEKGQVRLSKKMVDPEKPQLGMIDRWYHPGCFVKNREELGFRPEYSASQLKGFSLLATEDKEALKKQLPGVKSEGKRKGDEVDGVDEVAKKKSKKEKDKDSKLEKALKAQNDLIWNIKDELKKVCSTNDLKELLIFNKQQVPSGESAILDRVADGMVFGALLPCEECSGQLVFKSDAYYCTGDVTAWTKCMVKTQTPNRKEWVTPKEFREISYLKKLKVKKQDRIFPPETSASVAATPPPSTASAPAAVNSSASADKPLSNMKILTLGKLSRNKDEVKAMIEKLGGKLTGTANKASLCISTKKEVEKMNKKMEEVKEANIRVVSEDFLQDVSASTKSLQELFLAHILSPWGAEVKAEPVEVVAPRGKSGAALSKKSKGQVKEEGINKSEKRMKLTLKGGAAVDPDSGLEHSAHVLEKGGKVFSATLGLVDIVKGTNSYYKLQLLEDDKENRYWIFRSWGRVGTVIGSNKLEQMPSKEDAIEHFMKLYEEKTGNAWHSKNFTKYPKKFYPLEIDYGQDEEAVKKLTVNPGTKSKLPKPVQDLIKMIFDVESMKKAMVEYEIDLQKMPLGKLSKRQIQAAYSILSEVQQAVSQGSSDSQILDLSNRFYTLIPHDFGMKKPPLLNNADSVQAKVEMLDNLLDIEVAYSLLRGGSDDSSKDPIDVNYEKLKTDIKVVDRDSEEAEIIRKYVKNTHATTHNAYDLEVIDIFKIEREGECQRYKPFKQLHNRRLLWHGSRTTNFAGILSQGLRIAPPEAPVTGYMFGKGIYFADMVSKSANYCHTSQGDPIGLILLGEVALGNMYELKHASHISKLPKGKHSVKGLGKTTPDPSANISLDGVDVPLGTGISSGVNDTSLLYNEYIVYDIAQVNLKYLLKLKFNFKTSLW
PARP2, sequence (Q9UGN5 whole entry, species assumed, the tested form may be a part): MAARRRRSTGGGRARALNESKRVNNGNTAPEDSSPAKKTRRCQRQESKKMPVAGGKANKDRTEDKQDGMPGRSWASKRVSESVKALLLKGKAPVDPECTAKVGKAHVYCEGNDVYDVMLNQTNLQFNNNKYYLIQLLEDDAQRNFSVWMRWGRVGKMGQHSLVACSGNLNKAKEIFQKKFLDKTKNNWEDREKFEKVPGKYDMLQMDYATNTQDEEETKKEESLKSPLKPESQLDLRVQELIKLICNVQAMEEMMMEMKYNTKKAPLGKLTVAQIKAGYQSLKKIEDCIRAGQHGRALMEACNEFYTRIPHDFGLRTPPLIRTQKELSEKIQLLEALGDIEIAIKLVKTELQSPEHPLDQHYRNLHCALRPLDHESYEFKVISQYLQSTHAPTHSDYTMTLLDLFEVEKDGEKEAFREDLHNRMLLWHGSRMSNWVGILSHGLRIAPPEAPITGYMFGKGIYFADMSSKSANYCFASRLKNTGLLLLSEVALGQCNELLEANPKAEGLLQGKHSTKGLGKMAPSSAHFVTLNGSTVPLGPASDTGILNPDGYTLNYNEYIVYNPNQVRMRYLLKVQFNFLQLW

CS(=O)(=O)c1ccc(-c2nnc(/C=C/c3nnc(-c4ccc(C#N)cc4)o3)n2-c2ccccc2Cl)nc1 [G007-LK, reference compound]
transcriptional response (RNA-seq), Tnks1 KO [1]: broad transcriptional changes
transcriptional response (RNA-seq), Tnks1 WT [1]: broad transcriptional changes
organoid proliferation (organoid area and AlamarBlue) [2]: robust suppression of proliferation across all Tnks1 genotypes
colony formation, OVCAR4 (OVCAR4 cells; OVCAR4, 250nM, with or without Palbociclib): sensitive
organoid growth over 20 days ([3]; ApcQ1405X organoids): robust suppression of organoid growth

COc1cc(-c2ccccc2)ncc1C(=O)Nc1ccc2c(=O)[nH]c(-c3ccc(C(C)(C)O)cc3)nc2c1 [TDI-012804, COC1=C(C=NC(=C1)C1=CC=CC=C1)C(=O)NC1=CC=C2C(=O)NC(=NC2=C1)C1=CC=C(C=C1)C(C)(C)O]
inhibition of PARP3 (PARP3): no inhibition
toxicity to Tnks1 KO compared to Tnks1 WT AKP-G12D organoids [4]: selectively toxic
endogenous AXIN1 protein (western blot), TNKS1 HET (AXIN1 in DLD1 cells; DLD1 TNKS1 HET): marked stabilization
endogenous AXIN1 protein (western blot), TNKS1 KO (AXIN1 in DLD1 cells; DLD1 TNKS1 KO): marked stabilization
endogenous AXIN1 protein (western blot), TNKS1 diploid (AXIN1 in DLD1 cells; DLD1 TNKS1 diploid controls): minimal increase
transcriptional response (RNA-seq), Tnks1 KO [1]: near-identical overall transcriptional response to G007-LK treated cultures
transcriptional response (RNA-seq), Tnks1 WT [1]: no significant gene expression changes
AXIN1 protein (western blot), TNKS1 KO ([5]; TNKS1 KO DLD1, 250nM): increased AXIN1 protein
AXIN1 protein (western blot), TNKS1 KO/TNKS2 WT ([5]; TNKS1 KO DLD1 expressing TNKS2 WT cDNA, 250nM): increased AXIN1 protein
colony formation, H23 (H23 cells; 8p diploid H23, 250nM): nor suppress colony formation
colony formation, H23 with suppression of TNKS1 (H23 cells; H23 shTNKS1, 250nM, further enhanced with Palbociclib): significant sensitization
inhibition of PARP1 (PARP1): no inhibition
AXIN1 protein (western blot), SW403 (AXIN1 in SW403 cells): induced AXIN1 stabilization to similar levels as the pan-TNKS inhibitor G007-LK
inhibition of PARP2 (PARP2): no inhibition
effect of L1136Y mutation on potency against TNKS2 [6]: significantly reduced the potency
AXIN1 protein (western blot), H23 (AXIN1 in H23 cells): did not induce AXIN1 stabilization
pEC50 [7]: > 7.00
toxicity to Tnks1 KO compared to Tnks1 WT AKP-G13D organoids [8]: selectively toxic
colony formation, OVCAR4 TNKS1-depleted (OVCAR4 cells; OVCAR4 shTNKS1, 250nM): significantly reduced
organoid proliferation over 20 days, Tnks1 HET ([3]; ApcQ1405X Tnks1 HET organoids): significant reduction in proliferation
organoid proliferation over 20 days, Tnks1 KO ([3]; ApcQ1405X Tnks1 KO organoids): significant reduction in proliferation
